Results from ChEMBL document CHEMBL1687909, “Design, synthesis, and biological evaluation of new cinnamic derivatives as antituberculosis agents” (J Med Chem, 2011).
≈ marks a conversion by molar mass, not a printed value. Calls of active or inactive are those of the source. No cut-off for these calls is given here.

What was measured:
[1] = Selectivity index, ratio of IC50 for human THP1 cells to MIC for Mycobacterium tuberculosis H37Rv; type: functional, THP-1
THP-1 = test: Cytotoxicity against human THP1 cells after 72 hrs by MTT assay; type: cell-based; conditions: THP-1, 72 h
[2] = system: Mycobacterium tuberculosis; test: Antimycobacterial activity against Mycobacterium tuberculosis assessed as inhibition of mycolic acid biosynthesis by TLC; type: functional, organism-based
In short: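 Cells saponified in 40% KOH/methoxyethanol overnight at 100 °C, acidified with H2SO4, lipids ether-extracted, fatty acids methylated; methyl esters resolved by silica TLC in dichloromethane, phosphorimaged.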

[3] = system: Mycobacterium tuberculosis; test: Antituberculosis activity against Mycobacterium tuberculosis H37Rv after 7 days by MTT assay; type: functional; conditions: 168 h
In short: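 Colorimetric MTT microassay: serial 2-fold dilutions from DMSO stocks in Middlebrook 7H9 broth, bacterial suspension in 7H9 added. After 6 days, MTT (1 mg/mL) added; 1 day later solubilization buffer, OD 570 nm. MIC = lowest concentration inhibiting growth, untreated bacilli as growth control.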

[4] = system: Mycobacterium tuberculosis; test: Selectivity ratio of MIC for isoniazid to compound for Mycobacterium tuberculosis 1400; type: functional
[5] = system: Mycobacterium tuberculosis; test: Selectivity ratio of MIC for isoniazid to compound for Mycobacterium tuberculosis MYC5165; type: functional

| SMILES | Selectivity Index [1] | IC50 (THP-1) | MIC [3] | other results |
| --- | --- | --- | --- | --- |
| CC(C)=CCOc1ccc(/C=C/C(=O)NNC(=O)c2ccncc2)cc1 | 111 | 256 µM | 2.3 µM (≈ 0.808 µg/mL) | inhibition [2]: Active |
| COc1ccc(C2CC2c2nnc3c4ccccc4cnn23)cc1 (racemic) | – | – | 395 µM (≈ 125 µg/mL) | – |
| FC(F)(F)COc1ccc(/C=C/c2nnc3c4ccccc4cnn23)cc1 | – | – | 170 µM (≈ 63 µg/mL) | – |
| CC(C)=CCC/C(C)=C/COc1ccc(/C=C/C(=O)N/N=c2/[nH]ncc3ccccc23)cc1 | 0.8 | 56 µM | 72 µM (≈ 31.9 µg/mL) | – |
| COc1ccc(/C=C/C(=O)N/N=c2/[nH]ncc3ccccc23)cc1 | 8 | 437 µM | 50 µM (≈ 16 µg/mL) | – |
| CC(C)=CCOc1ccc(C2CC2c2nnc3c4ccccc4cnn23)cc1 (racemic) | – | – | 21 µM (≈ 7.78 µg/mL) | – |
| FC(F)(F)Oc1ccc(C2CC2c2nnc3c4ccccc4cnn23)cc1 (racemic) | – | – | 170 µM (≈ 63 µg/mL) | – |
| O=C(/C=C/c1ccc(OCC(F)(F)F)cc1)N/N=c1/[nH]ncc2ccccc12 | – | – | 20 µM (≈ 7.77 µg/mL) | – |
| O=C(/C=C/c1ccc(OCC(F)(F)F)cc1)NNC(=O)c1ccncc1 | – | – | 2.2 µM (≈ 0.804 µg/mL) | inhibition [2]: Active |
| NNC(=O)c1ccncc1 [ISONIAZID] | >6081 | > 3650 µM | 0.6 µM (≈ 0.0823 µg/mL) | – |
| FC(F)(F)Oc1ccc(/C=C/c2nnc3c4ccccc4cnn23)cc1 | – | – | 702 µM (≈ 250 µg/mL) | – |
| O=C(/C=C/c1ccc(OC(F)(F)F)cc1)N/N=c1/[nH]ncc2ccccc12 | – | – | 21 µM (≈ 7.86 µg/mL) | – |
| CC(C)=CCOc1ccc(/C=C/C(=O)N/N=c2/[nH]ncc3ccccc23)cc1 | 1 | 26 µM | 21 µM (≈ 7.86 µg/mL) | – |
| FC(F)(F)COc1ccc(C2CC2c2nnc3c4ccccc4cnn23)cc1 (racemic) | – | – | 1300 µM (≈ 500 µg/mL) | – |
| CCOc1ccc(C2CC2c2nnc3c4ccccc4cnn23)cc1 (racemic) | – | – | 378 µM (≈ 125 µg/mL) | – |
| COc1ccc(/C=C/c2nnc3c4ccccc4cnn23)cc1 | 13 | 695 µM | 53 µM (≈ 16 µg/mL) | – |
| CC(C)=CCC/C(C)=C/COc1ccc(/C=C/C(=O)NNC(=O)c2ccncc2)cc1 | 22 | 43 µM | 1.9 µM (≈ 0.797 µg/mL) | inhibition [2]: Active |
| O=C(/C=C/c1ccc(OC(F)(F)F)cc1)NNC(=O)c1ccncc1 | – | – | 1.1 µM (≈ 0.386 µg/mL) | inhibition [2]: Active |
| CC(C)=CCC/C(C)=C/COc1ccc(C2CC2c2nnc3c4ccccc4cnn23)cc1 (racemic) | – | – | 28 µM (≈ 12.3 µg/mL) | – |
| CCOc1ccc(/C=C/C(=O)NNC(=O)c2ccncc2)cc1 | – | – | 1.3 µM (≈ 0.405 µg/mL) | inhibition [2]: Active |
| COc1ccc(/C=C/C(=O)NNC(=O)c2ccncc2)cc1 | 560 | 168 µM | 0.3 µM (≈ 0.0892 µg/mL) | inhibition [2]: Active |
| COc1ccc(/C=C/C(=O)N[C@@H]2CONC2=O)cc1 | – | – | 950 µM (≈ 249 µg/mL) | – |
| CCOc1ccc(/C=C/c2nnc3c4ccccc4cnn23)cc1 | – | – | 39 µM (≈ 12.3 µg/mL) | – |
| CC(C)=CCC/C(C)=C/COc1ccc(/C=C/c2nnc3c4ccccc4cnn23)cc1 | 13 | 259 µM | 19 µM (≈ 8.07 µg/mL) | – |
| CC(C)=CCOc1ccc(/C=C/c2nnc3c4ccccc4cnn23)cc1 | 320 | 449 µM | 1.4 µM (≈ 0.499 µg/mL) | Ratio [4]: 100; Ratio [5]: 1800 |
| CCOc1ccc(/C=C/C(=O)N/N=c2/[nH]ncc3ccccc23)cc1 | – | – | 12 µM (≈ 4.01 µg/mL) | – |
